According to ChEMBL document CHEMBL3091299, “Adamantyl derivative as a potent inhibitor of Plasmodium FK506 binding protein 35” (ACS Med Chem Lett, 2013):
Calls of active or inactive are those of the source. No cut-off for these calls is given here.

Columns and labels:
Homo sapiens = species on record: Homo sapiens; experiment: Inhibition of human recombinant calcineurin phosphatase activity using RII phosphopeptide as substrate incubated 10 to 30 mins prior to substrate addition by spectrophotometry
Plasmodium falciparum [1] = experiment: Antimicrobial activity against mid-ring stage Plasmodium falciparum 3D7 infected in erythrocytes assessed as reduction in trophozoite stage development at 500 nM after 16 to 24 hrs by Giemsa-staining based microscopy relative to control; type: functional, organism-based
In short: (§1)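 Highly synchronized ring-infected erythrocytes (3D7) followed over one full 48 h intraerythrocytic cycle with inhibitor, chloroquine, artemisinin, or no treatment. Parasitaemia (%) and morphology were scored from Giemsa-stained smears every 8 h, with untreated parasites as reference.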

Plasmodium falciparum [2] = experiment: Antimicrobial activity against mid-ring stage Plasmodium falciparum 3D7 infected in erythrocytes assessed as change in parasite morphology at 500 nM after 8 hrs by Giemsa-staining based microscopy relative to control; type: functional, organism-based; in short: as §1
Plasmodium falciparum [3] = experiment: Antimicrobial activity against mid-ring stage Plasmodium falciparum 3D7 infected in erythrocytes assessed as death and disintegration of parasite at 500 nM after 16 to 24 hrs by Giemsa-staining based microscopy relative to control; type: functional, organism-based; in short: as §1
Plasmodium falciparum [4] = experiment: Antimicrobial activity against mid-ring stage Plasmodium falciparum 3D7 infected in erythrocytes assessed as reduction in parasitemia at 500 nM after 8 hrs by Giemsa-staining based microscopy relative to control; type: functional, organism-based; in short: as §1
Plasmodium falciparum [5] = experiment: Antimicrobial activity against Plasmodium falciparum 3D7 infected in erythrocytes assessed as ring-stage maturation at 500 nM after 4 to 24 hrs by Giemsa-staining based microscopy relative to control; type: functional, organism-based
[6] = Inhibition of Plasmodium falciparum recombinant FKBP35 using Succ-Ala-Leu-Pro-Phe-pNA as substrate after 30 mins by UV-Vis spectrophotometry in presence of alpha-chymotrypsin
Plasmodium falciparum [7] = experiment: Antimicrobial activity against Plasmodium falciparum 3D7 infected in erythrocytes assessed as schizont-stage maturation at 500 nM after 4 to 24 hrs by Giemsa-staining based microscopy relative to control; type: functional, organism-based
Plasmodium falciparum [8] = experiment: Antimicrobial activity against Plasmodium falciparum 3D7 infected in erythrocytes assessed as disintegration of trophozoite-stage maturation at 500 nM after 16 hrs by Giemsa-staining based microscopy relative to control; type: functional, organism-based
Plasmodium falciparum [9] = experiment: Antimicrobial activity against Plasmodium falciparum 3D7 infected in erythrocytes assessed as impairment of trophozoite-stage maturation at 500 nM after 8 hrs by Giemsa-staining based microscopy relative to control; type: functional, organism-based
[10] = Inhibition of Plasmodium vivax recombinant FKBP35 using Succ-Ala-Leu-Pro-Phe-pNA as substrate after 30 mins by UV-Vis spectrophotometry in presence of alpha-chymotrypsin

| SMILES | inhibition (Homo sapiens) | Activity (Plasmodium falciparum [1]) | Activity (Plasmodium falciparum [2]) | Activity (Plasmodium falciparum [3]) | Activity (Plasmodium falciparum [4]) | Activity (Plasmodium falciparum [5]) | IC50 [6] | Activity (Plasmodium falciparum [7]) | further results |
| --- | --- | --- | --- | --- | --- | --- | --- | --- | --- |
| C=CC[C@@H]1/C=C(\C)C[C@H](C)C[C@H](OC)[C@H]2O[C@@](O)(C(=O)C(=O)N3CCCC[C@H]3C(=O)O[C@H](/C(C)=C/[C@@H]3CC[C@@H](O)[C@H](OC)C3)[C@H](C)[C@@H](O)CC1=O)[C@H](C)C[C@@H]2OC | Active | – | – | – | – | – | – | – | – |
| CCN(CC)CCCC(C)Nc1ccnc2cc(Cl)ccc12 (stereo not drawn) | – | Active | inactive | Active | inactive | – | – | – | – |
| O=C(NNC(=O)C12CC3CC(CC(C3)C1)C2)c1cccc2ccccc12 | – | – | – | – | – | inactive | 49.3 nM | inactive | – |
| C[C@@H]1CC[C@H]2[C@@H](C)C(=O)O[C@@H]3O[C@@]4(C)CC[C@@H]1[C@]32OO4 | – | – | – | – | Active | – | – | – | – |
| O=C(NNC(=O)C12CC3CC(CC(C3)C1)C2)c1ccccc1 | – | – | – | – | – | inactive | 94.8 nM | inactive | – |
| O=C(NNC(=O)C12CC3CC(CC(C3)C1)C2)c1ccncc1 | inactive | Active | inactive | Active | inactive | inactive | 83 nM | inactive | Activity (Plasmodium falciparum [8]): Active; Activity (Plasmodium falciparum [9]): Active; IC50 [10]: 75 nM |
